HCT116 bCat-KO: beta-catenin-lacking colon tumor cell growth suppression; HCT116 beta-catenin knockout viability, CellTiter-Glo, 60 h; active compounds read low; viability, % at 10 µM; 1.5% of 140,000 active;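 active = viability at or under a set limit, the compound median less 4 SD, cut at about 6% in these data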
Yeast life ext: extends the lifespan of yeast | S. cerevisiae growth with nicotinamide, OD615; deaD strain in restrictive glucose medium | inhibition of the nicotinamide effect, % at 10 µM | 0.68% of 130,000 active | AID 775;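 active = inhibition above a set limit, placed 3 SD over the median of all compounds, cut at about 26% in these data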
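Assay system: DeaD-strain S. cerevisiae. Medium: CSMM-D glucose medium, restrictive. Reagent: nicotinamide, 1.5 mM, co-present with compound. Compound: 10 µM single point, 0.25% DMSO. Schedule: culture preincubation 4 h, compound exposure 48 h, both 30 °C. Detection: absorbance at 615 nm.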
sdo1 growth: sdo1-depleted yeast growth rescue; S. cerevisiae sdo1-depleted JHY4D growth rescue, OD600 30 h; active compounds read high; pdr5 snq2 efflux-pump mutant strain; z-score at 10 µM; 0.21% of 140,000 active;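 active = z-score above 3 at both the 24 hr and the 30 hr optical density reads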
Yeast growth inh: reduces growth of yeast BB579 in restrictive medium | S. cerevisiae BB579 growth, OD615, 48 h | inhibition, % at 10 µM | AID 804 | 0.51% of 140,000 active;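 active = inhibition above a set limit, 3 SD over the mean compound inhibition, cut at about 44% in these data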
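System: DeaD yeast strain BB579; buffer or medium: CSMM-D dextrose restrictive medium; technique: OD at 615 nm; schedule: 4 h cell preincubation, 48 h compound exposure, 30 °C humidified; doses: single 10 µM dose; controls: amphotericin B 10 µg/mL, positive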
HCT116 PTEN-null: growth suppressors of cells with PTEN tumor suppressor deletion. HCT116 PTEN-null viability, CellTiter-Glo, 60 h; active compounds read low. viability, % at 10 µM. 1.2% of 140,000 active;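 active = viability at or below a set limit, 4 SD under the median of all tested compounds, cut at about 3.7% in these data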;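 note: PTEN knockout HCT116 line with beta catenin targeted HCT116 as companion control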
Large screens that a line does not name were inactive. This is a sample that favours compounds with a hit; in the whole collection about 2.8% have one here.

OCc1ccc(O)c2ncccc12	HCT116 bCat-KO 4.3, Yeast growth inh 96
O=C(Nc1cc(Cl)ccc1Cl)c1ccc(-c2ccccc2)cc1	none
COc1ccc(C(=O)COc2ccccc2N2C(=O)C3C4C=CC(C4)C3C2=O)cc1 (stereo not drawn)	none
Oc1c(CN2CCN(c3ccccn3)CC2)cc(Cl)c2cccnc12	HCT116 bCat-KO 2.0, Yeast growth inh 59, HCT116 PTEN-null 2.6
Cn1nnnc1SCCNCC#Cc1ccccc1	Yeast life ext 114
O=C(COc1ccc2ccccc2c1)Nc1cccc(C(=O)Nc2ccccc2C(=O)O)c1	Yeast life ext 64
C/C(=N\NC(=O)c1cc(-c2cccc([N+](=O)[O-])c2)n[nH]1)c1ccccc1O	HCT116 PTEN-null 2.9
O=C(CN1CCN(S(=O)(=O)c2ccccc2)CC1)Nc1ccc([N+](=O)[O-])cc1	none
Oc1ccc(CN2CCc3ccccc3C2)c2cccnc12	HCT116 bCat-KO 2.1, HCT116 PTEN-null 1.7
O=C(COC(=O)Cc1cccc(C(F)(F)F)c1)Nc1ccccc1	none
COC(=O)C1=C(C)OC(N)=C(C#N)C1c1ccccc1 (stereo not drawn)	none
CCOCCCNC(=O)C1CCCCN1S(=O)(=O)c1ccc(F)cc1 (stereo not drawn)	none
CC1=C(C#N)C(NC(=O)c2cccc(Cl)c2)(C(F)(F)F)C(=O)N1 (stereo not drawn)	none
Cc1ccc(C=Nc2ccccc2C#N)s1	none
c1ccc(-c2nc(N3CCOCC3)c3ccccc3n2)nc1	HCT116 PTEN-null 3.3
O=C(NCCC1=CCCCC1)c1coc(=O)c(Br)c1	HCT116 bCat-KO 1.1, HCT116 PTEN-null 1.0
COCC(=O)N(C)C1(c2nnnn2CCOC(=O)Nc2cccc3ccccc23)CCCC1	none
Cc1ccc(C(=O)c2c(C)oc3c2C(=O)C(=O)c2ccccc2-3)cc1	HCT116 bCat-KO 0.8, Yeast growth inh 70, HCT116 PTEN-null 1.1
COc1ccc([N+](=O)[O-])cc1NC(=S)NC(NC(=O)Cc1ccc(OC)c(OC)c1)C(Cl)(Cl)Cl (stereo not drawn)	HCT116 bCat-KO 4.9
Oc1ccc(CNc2ccccc2F)c2cccnc12	none
CC(C)(C)c1nn(-c2ccccc2)c2[nH]c(=O)c(CNCc3ccco3)cc12	none
COc1ccc(CNC(=O)c2cccc(-c3ccc(C)c4ccccc34)n2)cc1	none
C=CCc1cccc(/C=N/NC(=O)CNc2cccc3ccccc23)c1O	HCT116 bCat-KO 3.2, HCT116 PTEN-null 1.8
O=C1NCC2=C1C(c1ccc(Br)cc1)Nc1ccccc1N2 (stereo not drawn)	Yeast life ext 91.9
O=C(c1cnc2n(c1=O)CCS2)N1CCN(c2ccc([N+](=O)[O-])cc2)CC1	none
Cc1ccc(-n2cnc3cc(NCc4cccs4)ccc32)cc1	Yeast growth inh 49.9
CS(=O)(=O)c1nc(-c2ccccc2)cc(-c2ccccc2)c1C#N	HCT116 bCat-KO 1.9, HCT116 PTEN-null 2.4
N#Cc1c(NC(=O)C2CCCO2)sc2c1CCCCCC2 (stereo not drawn)	none
COc1ccc(S(N)(=O)=O)cc1C(=O)NCCCN1CCN(c2ccc(C)cc2)CC1	Yeast life ext 58
Cc1ccc(C)c(NS(=O)(=O)c2ccc3c(c2)Cc2cc(S(=O)(=O)Nc4cc(C)ccc4C)ccc2-3)c1	none
CCOc1ccc(Cn2c(C)nc([N+](=O)[O-])c2SCC(O)CCl)cc1[N+](=O)[O-] (stereo not drawn)	none
COc1ccc(OC)c(NC(=O)c2cccnc2Sc2ccccc2)c1	none
Cc1ccc(C(=O)COC(=O)C2CC(=O)N(c3nc(-c4ccccc4)cs3)C2)cc1 (stereo not drawn)	none
O=C(Cn1nc(C(F)(F)F)c2c1CCC2)NC1CCCCC1	none
O=C1NC(=O)c2cc(NC(=O)C3CCCCC3)ccc21	none
O=[N+]([O-])c1cc(CN2CCCC2)c2cccnc2c1O	Yeast growth inh 60
CC(=O)OCC1O[C@@H](O[C@@H]2C[C@H]3C(C)(C)[C@H](OC(C)=O)CC[C@]3(C)[C@H]3CC[C@]45C[C@]4(CC[C@H]5[C@@H](C)C[C@@H](O)[C@H](O)C(C)(C)O)[C@@]32C)[C@H](O)[C@@H](O)[C@@H]1O (stereo partly drawn)	HCT116 bCat-KO 1.1, HCT116 PTEN-null 1.0
Cc1ccc(Oc2nc3ccccc3n3c(C)nnc23)c(C)c1	Yeast life ext 73.6
Cc1cccc(OCCn2c(S(=O)(=O)O)nc3ccccc32)c1	none
Cc1noc(/C=C/c2ccco2)c1S(=O)(=O)N1CCC(C(=O)N2CCc3ccccc3C2)CC1	none
O=S(=O)(Nc1ccc(-n2cccc2)cc1)c1ccc(Cl)cc1Cl	Yeast growth inh 74
CC1=NNC(=O)C1CCC(=O)N/N=C/C(Br)=C/c1ccccc1 (stereo not drawn)	Yeast life ext 35
O=S(Cc1ccc(Cl)cc1)CC(O)(c1ccccc1)c1ccccc1 (stereo not drawn)	none
Cc1cc(C2(c3ccc(O)c(C)c3)C(=O)Nc3ccccc32)ccc1O	HCT116 bCat-KO 1.1, HCT116 PTEN-null 1.5
CCC(C)NC(=O)c1c(C)cc(=O)oc1C (stereo not drawn)	none
COc1ccc(NC(=O)CCCn2c(=O)c3sccc3n(Cc3ccccc3)c2=O)cc1	HCT116 PTEN-null 0.8
O=C(N/N=C/c1ccc(Cl)cc1)c1sccc1OCc1ccc(F)cc1	HCT116 bCat-KO 6.0
C=CCc1cc(/C=N\NC(=O)CSc2nnc(CCCc3ccc(OC)c(C)c3)o2)cc(OC)c1O	none
CCc1nc(SCC(=O)c2cccs2)c2oc3ccccc3c2n1	none
O=C(Nc1cc(S(=O)(=O)N2CCOCC2)ccc1Cl)C(=O)c1c(-c2ccccc2)cc2ccccn12	none
CC(NC(=O)COC(=O)Cc1ccc(-c2ccccc2)cc1)c1ccccc1 (stereo not drawn)	none
COc1cc(C(=O)O/N=C2/C=CC(=O)C(C)=C2C)cc(OC)c1OC	HCT116 PTEN-null 2.5
Cc1ccc(OC/C(O)=C(\C#N)c2nc3ccccc3s2)cc1	Yeast life ext 28
O=C(CSC(=S)N1CCN(c2ccccc2)CC1)Nc1nc(-c2ccccc2)c(-c2ccccc2)o1	none
O=C(OC1C2CCC1C1CN(CCc3ccccc3)CC12)c1ccccc1 (stereo not drawn)	none
COc1cccc(-c2nn[nH]n2)c1O	none
OCCN1CCN(Cc2cccc(Oc3ccc(Cl)cc3)c2)CC1	none
CNC(=O)C1C(=S)NC(N)=C(C#N)C1c1ccccc1 (stereo not drawn)	HCT116 bCat-KO 0.5, HCT116 PTEN-null 1.0
CCOc1cc(CNCCO)cc(Br)c1OCc1ccccc1Cl	HCT116 bCat-KO 1.2, HCT116 PTEN-null 1.4
CC(=O)c1c(Nc2ccc3c(c2)OCCO3)oc(C)cc1=O	Yeast life ext 27
O=C1CC(c2ccccc2)CC(O)=C1C=Nc1ccc(Cl)cc1 (stereo not drawn)	none
CC(C)CN1C(=S)SC(C)(C)C1n1oc(=O)n(-c2ccc(Cl)cc2)c1=O (stereo not drawn)	HCT116 bCat-KO 2.3, HCT116 PTEN-null 0.8

Assay outcomes as filed in PubChem BioAssay.
